Data as given in ChEMBL document CHEMBL1255424, “Antistaphylococcal activity of ACHN-490 tested alone and in combination with other agents by time-kill assay” (2010).
Converted amounts (≈) assume the structure as drawn.

Experiments:
Type in all cases: functional
Staphylococcus aureus [1] = experiment: Antibacterial activity against vancomycin-intermediate Staphylococcus aureus isolate 1008 after 24 hrs by modified broth macrodilution method; conditions: isolate 1008, 24 h
Summary of the method: (§1)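 MIC read after 24 h incubation by modified broth macrodilution, validated per CLSI recommendations, against recent clinical MRSA isolates (hospital- and community-acquired, hVISA, VISA, VRSA). Daptomycin tests ran in Mueller-Hinton broth with added calcium.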

Staphylococcus aureus [2] = experiment: Antibacterial activity against vancomycin-intermediate Staphylococcus aureus isolate 1009 after 24 hrs by modified broth macrodilution method; conditions: isolate 1009, 24 h; summary of the method: as §1
Staphylococcus aureus [3] = experiment: Antibacterial activity against hospital-acquired methicillin-resistant Staphylococcus aureus isolate 1806 after 24 hrs by modified broth macrodilution method; conditions: isolate 1806, 24 h; summary of the method: as §1
Staphylococcus aureus [4] = experiment: Antibacterial activity against vancomycin-resistant Staphylococcus aureus isolate 1264 after 24 hrs by modified broth macrodilution method; conditions: isolate 1264, 24 h; summary of the method: as §1
Staphylococcus aureus [5] = experiment: Antibacterial activity against community-acquired methicillin-resistant panton-valentine leukocidin-positive Staphylococcus aureus isolate 593 after 24 hrs by modified broth macrodilution method; conditions: isolate 593, 24 h; summary of the method: as §1
Staphylococcus aureus [6] = experiment: Antibacterial activity against vancomycin-intermediate Staphylococcus aureus isolate 1004 after 24 hrs by modified broth macrodilution method; conditions: isolate 1004, 24 h; summary of the method: as §1
Staphylococcus aureus [7] = experiment: Antibacterial activity against community-acquired methicillin-resistant panton-valentine leukocidin-positive Staphylococcus aureus isolate 1468 after 24 hrs by modified broth macrodilution method; conditions: isolate 1468, 24 h; summary of the method: as §1
Staphylococcus aureus [8] = experiment: Antibacterial activity against vancomycin-intermediate Staphylococcus aureus isolate 1006 after 24 hrs by modified broth macrodilution method; conditions: isolate 1006, 24 h; summary of the method: as §1
Staphylococcus aureus [9] = experiment: Antibacterial activity against hospital-acquired methicillin-resistant Staphylococcus aureus isolate 1766 after 24 hrs by modified broth macrodilution method; conditions: isolate 1766, 24 h; summary of the method: as §1
Staphylococcus aureus [10] = experiment: Antibacterial activity against community-acquired methicillin-resistant panton-valentine leukocidin-positive Staphylococcus aureus isolate 1471 after 24 hrs by modified broth macrodilution method; conditions: isolate 1471, 24 h; summary of the method: as §1
Staphylococcus aureus [11] = experiment: Antibacterial activity against vancomycin-intermediate Staphylococcus aureus isolate 1010 after 24 hrs by modified broth macrodilution method; conditions: isolate 1010, 24 h; summary of the method: as §1
Staphylococcus aureus [12] = experiment: Antibacterial activity against vancomycin-intermediate Staphylococcus aureus isolate 1017 after 24 hrs by modified broth macrodilution method; conditions: isolate 1017, 24 h; summary of the method: as §1
Staphylococcus aureus [13] = experiment: Antibacterial activity against vancomycin-intermediate Staphylococcus aureus isolate 1015 after 24 hrs by modified broth macrodilution method; conditions: isolate 1015, 24 h; summary of the method: as §1
Staphylococcus aureus [14] = experiment: Antibacterial activity against vancomycin-intermediate Staphylococcus aureus isolate 1016 after 24 hrs by modified broth macrodilution method; conditions: isolate 1016, 24 h; summary of the method: as §1
Staphylococcus aureus [15] = experiment: Antibacterial activity against hospital-acquired methicillin-resistant Staphylococcus aureus isolate 1851 after 24 hrs by modified broth macrodilution method; conditions: isolate 1851, 24 h; summary of the method: as §1
Staphylococcus aureus [16] = experiment: Antibacterial activity against vancomycin-intermediate Staphylococcus aureus isolate 1012 after 24 hrs by modified broth macrodilution method; conditions: isolate 1012, 24 h; summary of the method: as §1
Staphylococcus aureus [17] = experiment: Antibacterial activity against vancomycin-resistant Staphylococcus aureus after 24 hrs by modified broth macrodilution method; summary of the method: as §1
Staphylococcus aureus [18] = experiment: Antibacterial activity against community-acquired methicillin-resistant panton-valentine leukocidin-positive Staphylococcus aureus isolate 950 after 24 hrs by modified broth macrodilution method; conditions: isolate 950, 24 h; summary of the method: as §1
Staphylococcus aureus [19] = experiment: Antibacterial activity against vancomycin-intermediate Staphylococcus aureus after 24 hrs by modified broth macrodilution method; summary of the method: as §1
Staphylococcus aureus [20] = experiment: Antibacterial activity against community-acquired methicillin-resistant panton-valentine leukocidin-positive Staphylococcus aureus isolate 693 after 24 hrs by modified broth macrodilution method; conditions: isolate 693, 24 h; summary of the method: as §1
Staphylococcus aureus [21] = experiment: Antibacterial activity against vancomycin-intermediate Staphylococcus aureus isolate 1287 after 24 hrs by modified broth macrodilution method; conditions: isolate 1287, 24 h; summary of the method: as §1
Staphylococcus aureus [22] = experiment: Antibacterial activity against vancomycin-intermediate Staphylococcus aureus isolate 1013 after 24 hrs by modified broth macrodilution method; conditions: isolate 1013, 24 h; summary of the method: as §1
Staphylococcus aureus [23] = experiment: Antibacterial activity against vancomycin-intermediate Staphylococcus aureus isolate 1003 after 24 hrs by modified broth macrodilution method; conditions: isolate 1003, 24 h; summary of the method: as §1
Staphylococcus aureus [24] = experiment: Antibacterial activity against vancomycin-resistant Staphylococcus aureus isolate 509 after 24 hrs by modified broth macrodilution method; conditions: isolate 509, 24 h; summary of the method: as §1
Staphylococcus aureus [25] = experiment: Antibacterial activity against vancomycin-hetero-intermediate Staphylococcus aureus isolate 618 after 24 hrs by modified broth macrodilution method; conditions: isolate 618, 24 h; summary of the method: as §1
Staphylococcus aureus [26] = experiment: Antibacterial activity against vancomycin-hetero-intermediate Staphylococcus aureus after 24 hrs by modified broth macrodilution method; summary of the method: as §1

Nc1nc(/C(=N/O)C(=O)N[C@@H]2C(=O)N3C(C(=O)O)=C(/C=C4\CCN([C@@H]5CCNC5)C4=O)CS[C@H]23)ns1 [CEFTOBIPROLE] was tested. Which MIC (Staphylococcus aureus [1]) did it give?
Its MIC is 2 µg/mL (≈ 3.74 µM).

What about the MIC (Staphylococcus aureus [2]) of the same compound?
Its MIC is 2 µg/mL (≈ 3.74 µM).

What about the MIC (Staphylococcus aureus [3]) of the same compound?
Its MIC is 1 µg/mL (≈ 1.87 µM).

And the MIC (Staphylococcus aureus [4])?
The MIC was 0.5 µg/mL (≈ 0.935 µM).

What about the MIC (Staphylococcus aureus [5]) of the same compound?
The MIC was 1 µg/mL (≈ 1.87 µM).

And the MIC (Staphylococcus aureus [6])?
The MIC was 1 µg/mL (≈ 1.87 µM).

What about the MIC (Staphylococcus aureus [7]) of the same compound?
Its MIC is 1 µg/mL (≈ 1.87 µM).

What about the MIC (Staphylococcus aureus [8]) of the same compound?
The MIC was 2 µg/mL (≈ 3.74 µM).

What about the MIC (Staphylococcus aureus [9]) of the same compound?
Its MIC is 2 µg/mL (≈ 3.74 µM).

What about the MIC (Staphylococcus aureus [10]) of the same compound?
The MIC was 1 µg/mL (≈ 1.87 µM).

What about the MIC (Staphylococcus aureus [11]) of the same compound?
The MIC was 2 µg/mL (≈ 3.74 µM).

And the MIC (Staphylococcus aureus [12])?
The MIC was 2 µg/mL (≈ 3.74 µM).

What about the MIC (Staphylococcus aureus [13]) of the same compound?
Its MIC is 1 µg/mL (≈ 1.87 µM).

And the MIC (Staphylococcus aureus [14])?
The MIC was 4 µg/mL (≈ 7.48 µM).

And the MIC (Staphylococcus aureus [15])?
Its MIC is 1 µg/mL (≈ 1.87 µM).

What about the MIC (Staphylococcus aureus [16]) of the same compound?
The MIC was 4 µg/mL (≈ 7.48 µM).

What about the MIC (Staphylococcus aureus [17]) of the same compound?
The MIC was 0.5 µg/mL (≈ 0.935 µM).

What about the MIC (Staphylococcus aureus [18]) of the same compound?
The MIC was 1 µg/mL (≈ 1.87 µM).

And the MIC (Staphylococcus aureus [19])?
Its MIC is 0.5 µg/mL (≈ 0.935 µM).

And the MIC (Staphylococcus aureus [20])?
The MIC was 1 µg/mL (≈ 1.87 µM).

What about the MIC (Staphylococcus aureus [21]) of the same compound?
Its MIC is 0.5 µg/mL (≈ 0.935 µM).

And the MIC (Staphylococcus aureus [22])?
Its MIC is 2 µg/mL (≈ 3.74 µM).

And the MIC (Staphylococcus aureus [23])?
Its MIC is 2 µg/mL (≈ 3.74 µM).

What about the MIC (Staphylococcus aureus [24]) of the same compound?
The MIC was 2 µg/mL (≈ 3.74 µM).

What about the MIC (Staphylococcus aureus [25]) of the same compound?
Its MIC is 2 µg/mL (≈ 3.74 µM).

And the MIC (Staphylococcus aureus [26])?
The MIC was 2 µg/mL (≈ 3.74 µM).
